Results as given in ChEMBL document CHEMBL4270599, “Synthesis of a 3'-C-ethynyl-β-d-ribofuranose purine nucleoside library: Discovery of C7-deazapurine analogs as potent antiproliferative nucleosides” (Eur J Med Chem, 2018).

Key:
[1] = system: HL-60(TB); assay: Growth inhibition of human HL-60(TB) cells assessed as cell growth at 10^-6 M incubated for 48 hrs by sulforhodamine B assay relative to control; assay type: functional; conditions: HL-60, 48 h, read-out: Activity
[2] = system: SF-539; assay: Growth inhibition of human SF539 cells assessed as cell growth at 10^-8 M incubated for 48 hrs by sulforhodamine B assay relative to control; assay type: functional; conditions: SF-539, 48 h, read-out: Activity
[3] = system: Malme-3M; assay: Growth inhibition of human MALME-3M cells assessed as cell growth at 10^-5 M incubated for 48 hrs by sulforhodamine B assay relative to control; assay type: functional; conditions: read-out: Activity
[4] = system: KM12; assay: Growth inhibition of human KM12 cells assessed as cell growth at 10^-8 M incubated for 48 hrs by sulforhodamine B assay relative to control; assay type: functional; conditions: KM12, 48 h, read-out: Activity
[5] = system: SK-MEL-28; assay: Growth inhibition of human SK-MEL-28 cells assessed as cell growth at 10^-6 M incubated for 48 hrs by sulforhodamine B assay relative to control; assay type: functional; conditions: SK-MEL-28, 48 h, read-out: Activity
[6] = system: HOP-62; assay: Growth inhibition of human HOP62 cells assessed as cell growth at 10^-6 M incubated for 48 hrs by sulforhodamine B assay relative to control; assay type: functional; conditions: HOP-62, 48 h, read-out: Activity
[7] = system: Hs-578T; assay: Cytotoxicity against human Hs 578T cells after 48 hrs by SRB assay; assay type: functional; conditions: for GI50: read-out: pGI50 (converted)
[8] = system: M14; assay: Growth inhibition of human M14 cells assessed as cell growth at 10^-5 M incubated for 48 hrs by sulforhodamine B assay relative to control; assay type: functional; conditions: M14, 48 h, read-out: Activity
[9] = system: U-251; assay: Growth inhibition of human U251 cells assessed as cell growth at 10^-7 M incubated for 48 hrs by sulforhodamine B assay relative to control; assay type: functional; conditions: U-251, 48 h, read-out: Activity
[10] = system: DU-145; assay: Growth inhibition of human DU145 cells assessed as cell growth at 10^-6 M incubated for 48 hrs by sulforhodamine B assay relative to control; assay type: functional; conditions: DU-145, 48 h, read-out: Activity
[11] = system: CCRF-CEM; assay: Antiproliferative activity against human CEM cells after 72 hrs by Coulter counter method; assay type: functional, cell-based
How it was run: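 Cell count assay in 96-well microtiter plates; (5–7.5) × 10⁴ tumor cells per well plus test compound. Cells proliferated at 37 °C in humidified CO₂-controlled atmosphere, 48 h for murine leukemia L1210, 72 h for human lymphocytic CEM and cervix carcinoma HeLa. Counted by Coulter counter; IC₅₀ is the concentration that inhibits proliferation by 50%.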

[12] = system: BT-549; assay: Growth inhibition of human BT549 cells assessed as cell growth at 10^-5 M incubated for 48 hrs by sulforhodamine B assay relative to control; assay type: functional; conditions: BT-549, 48 h, read-out: Activity
[13] = system: MCF7; assay: Growth inhibition of human MCF7 cells assessed as cell growth at 10^-6 M incubated for 48 hrs by sulforhodamine B assay relative to control; assay type: functional; conditions: MCF7, 48 h, read-out: Activity
[14] = system: NCI-H23; assay: Growth inhibition of human NCI-H23 cells assessed as cell growth at 10^-6 M incubated for 48 hrs by sulforhodamine B assay relative to control; assay type: functional; conditions: NCI-H23, 48 h, read-out: Activity
[15] = system: TK-10; assay: Growth inhibition of human TK10 cells assessed as cell growth at 10^-5 M incubated for 48 hrs by sulforhodamine B assay relative to control; assay type: functional; conditions: TK-10, 48 h, read-out: Activity
[16] = system: M14; assay: Growth inhibition of human M14 cells assessed as cell growth at 10^-6 M incubated for 48 hrs by sulforhodamine B assay relative to control; assay type: functional; conditions: M14, 48 h, read-out: Activity
[17] = system: NCI-H460; assay: Cytotoxicity against human NCI-H460 cells after 48 hrs by SRB assay; assay type: functional; conditions: NCI-H460, 48 h; for GI50: read-out: pGI50 (converted)
[18] = system: SW-620; assay: Growth inhibition of human SW620 cells assessed as cell growth at 10^-7 M incubated for 48 hrs by sulforhodamine B assay relative to control; assay type: functional; conditions: SW-620, 48 h, read-out: Activity
[19] = system: HCT-15; assay: Growth inhibition of human HCT15 cells assessed as cell growth at 10^-6 M incubated for 48 hrs by sulforhodamine B assay relative to control; assay type: functional; conditions: HCT-15, 48 h, read-out: Activity
[20] = system: OVCAR-5; assay: Growth inhibition of human OVCAR5 cells assessed as cell growth at 10^-4 M incubated for 48 hrs by sulforhodamine B assay relative to control; assay type: functional; conditions: OVCAR-5, 48 h, read-out: Activity
[21] = system: NCI-H460; assay: Growth inhibition of human NCI-H460 cells assessed as cell growth at 10^-6 M incubated for 48 hrs by sulforhodamine B assay relative to control; assay type: functional; conditions: NCI-H460, 48 h, read-out: Activity
[22] = system: NCI/ADR-RES; assay: Growth inhibition of human NCI/ADR-RES cells assessed as cell growth at 10^-8 M incubated for 48 hrs by sulforhodamine B assay relative to control; assay type: functional; conditions: read-out: Activity
[23] = system: OVCAR-5; assay: Growth inhibition of human OVCAR5 cells assessed as cell growth at 10^-8 M incubated for 48 hrs by sulforhodamine B assay relative to control; assay type: functional; conditions: OVCAR-5, 48 h, read-out: Activity
[24] = system: RXF 393; assay: Cytotoxicity against human RXF393 cells after 48 hrs by SRB assay; assay type: functional; conditions: RXF 393, 48 h; for GI50: read-out: pGI50 (converted)
[25] = system: NCI-H322M; assay: Growth inhibition of human NCI-H322M cells assessed as cell growth at 10^-7 M incubated for 48 hrs by sulforhodamine B assay relative to control; assay type: functional; conditions: read-out: Activity
[26] = system: UACC-257; assay: Growth inhibition of human UACC257 cells assessed as cell growth at 10^-5 M incubated for 48 hrs by sulforhodamine B assay relative to control; assay type: functional; conditions: UACC-257, 48 h, read-out: Activity
[27] = system: SK-MEL-5; assay: Growth inhibition of human SK-MEL-5 cells assessed as cell growth at 10^-6 M incubated for 48 hrs by sulforhodamine B assay relative to control; assay type: functional; conditions: SK-MEL-5, 48 h, read-out: Activity
[28] = system: HOP-62; assay: Growth inhibition of human HOP62 cells assessed as cell growth at 10^-7 M incubated for 48 hrs by sulforhodamine B assay relative to control; assay type: functional; conditions: HOP-62, 48 h, read-out: Activity
[29] = system: CCRF-CEM; assay: Cytotoxicity against human CCRF-CEM cells after 48 hrs by SRB assay; assay type: functional; conditions: for GI50: read-out: pGI50 (converted)
[30] = system: CCRF-CEM; assay: Growth inhibition of human CCRF-CEM cells assessed as cell growth at 10^-6 M incubated for 48 hrs by sulforhodamine B assay relative to control; assay type: functional; conditions: read-out: Activity
[31] = system: HUVEC; assay: Antiproliferative activity against HUVEC cells after 4 days by Coulter counter method; assay type: cell-based; conditions: Homo sapiens, 96 h
How it was run: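 Primary HUVEC, primary HMVEC-d and the HMEC-1 line seeded at 20,000 cells/well in gelatin-coated plates in EC growth medium (EGM2). After overnight incubation, 5-fold compound dilutions added. Cells proliferated four days with compound, then trypsinized and counted by Coulter counter to derive IC₅₀.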

[32] = read-out: pLC50 (the source's name) (converted)
[33] = read-out: LC50 (the source's name)

Structure (SMILES): C#C[C@@]1(O)[C@@H](CO)O[C@@H](n2ccc3c(N)ncnc32)[C@@H]1O
- growth at 1 µM [1]: 68%
- growth at 0.01 µM [2]: 92%
- growth at 10 µM [3]: -25%
- growth at 0.01 µM [4]: 98%
- growth at 1 µM [5]: 94%
- growth at 1 µM [6]: 77%
- TGI ([7]; read-out: TGI): > 100 µM
- GI50 [7]: 4.68 µM
- CC50 [7, 32]: > 100 µM
- TGI ([7]; read-out: pTGI): > 100 µM
- growth at 10 µM [8]: -80%
- growth at 0.1 µM [9]: 107%
- growth at 1 µM [10]: 34%
- IC50 [11]: 0.71 µM
- growth at 10 µM [12]: -63%
- growth at 1 µM [13]: 13%
- growth at 1 µM [14]: 57%
- growth at 10 µM [15]: -2%
- growth at 1 µM [16]: 73%
- TGI ([17]; read-out: TGI): 10.6 µM
- GI50 [17]: 0.468 µM
- CC50 [17, 32]: > 100 µM
- TGI ([17]; read-out: pTGI (converted)): 10.7 µM
- growth at 0.1 µM [18]: 77%
- growth at 1 µM [19]: 48%
- growth at 100 µM [20]: -31%
- growth at 1 µM [21]: 30%
- growth at 0.01 µM [22]: 97%
- growth at 0.01 µM [23]: 87%
- TGI ([24]; read-out: TGI): 4.6 µM
- GI50 [24]: 1.91 µM
- CC50 [24, 32]: 12.9 µM
- TGI ([24]; read-out: pTGI (converted)): 4.57 µM
- growth at 0.1 µM [25]: 94%
- growth at 10 µM [26]: -16%
- growth at 1 µM [27]: 85%
- growth at 0.1 µM [28]: 103%
- CC50 [29, 33]: > 100 µM
- TGI ([29]; read-out: TGI): > 100 µM
- GI50 [29]: 2.29 µM
- TGI ([29]; read-out: pTGI): > 100 µM
- growth at 1 µM [30]: 70%

Structure (SMILES): C#C[C@@]1(O)[C@@H](CO)O[C@@H](n2cc(F)c3c(N)ncnc32)[C@@H]1O
- growth at 1 µM [1]: 20%
- growth at 0.01 µM [2]: 104%
- growth at 10 µM [3]: -34%
- growth at 0.01 µM [4]: 104%
- growth at 1 µM [5]: 72%
- growth at 1 µM [6]: 33%
- CC50 [7, 33]: > 100 µM
- TGI ([7]; read-out: TGI): > 100 µM
- GI50 [7]: 3.98 µM
- TGI ([7]; read-out: pTGI): > 100 µM
- growth at 10 µM [8]: -48%
- growth at 0.1 µM [9]: 99%
- growth at 1 µM [10]: 16%
- IC50 [11]: 0.16 µM
- growth at 10 µM [12]: -28%
- growth at 1 µM [13]: -8%
- growth at 1 µM [14]: 22%
- growth at 10 µM [15]: -9%
- growth at 1 µM [16]: 29%
- CC50 [17, 33]: > 100 µM
- TGI ([17]; read-out: TGI): 10.2 µM
- GI50 [17]: 0.229 µM
- TGI ([17]; read-out: pTGI (converted)): 10.2 µM
- growth at 0.1 µM [18]: 61%
- growth at 1 µM [19]: 18%
- growth at 100 µM [20]: 7%
- growth at 1 µM [21]: 5%
- growth at 0.01 µM [22]: 100%
- IC50 [31]: 0.067 µM
- growth at 0.01 µM [23]: 96%
- CC50 [24, 33]: > 100 µM
- TGI ([24]; read-out: TGI): 2.99 µM
- GI50 [24]: 0.724 µM
- TGI ([24]; read-out: pTGI (converted)): 3.02 µM
- growth at 0.1 µM [25]: 94%
- growth at 10 µM [26]: -17%
- growth at 1 µM [27]: 13%
- growth at 0.1 µM [28]: 101%
- TGI ([29]; read-out: TGI): > 100 µM
- GI50 [29]: 0.339 µM
- CC50 [29, 32]: > 100 µM
- TGI ([29]; read-out: pTGI): > 100 µM
- growth at 1 µM [30]: 23%
